Data reported in ChEMBL document CHEMBL1122463, “2,3-dihydro-3-(1-pyrryl)spiro[benzofuran-2,4'-piperidine]s and 2,3-dihydro-3-(1-pyrryl)spiro[benzofuran-2,3'-pyrrolidine]s: novel antihypertensive agents” (1983).
Where “and” joins values, the source holds several entries; their conditions need not be identical. Identical values can stand only once.

Experiments:
[1] = system: Rattus norvegicus; assay: (§1) Oral hypotensive activity in spontaneously hypertensive rats by using tail-cuff method measured as change in systolic BP at the dose of 25 mg/kg po.; assay type: functional, Blood
Outline: (§2)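 Okamoto-Aoki spontaneously hypertensive rats. Compound suspended in distilled water with Tween 80, given po daily, screening dose 50 mg/kg, dose-response at 50, 30, 10 or 3 mg/kg unless stated. Systolic BP by tail-cuff plethysmography on day 1 predose and 2 h, day 3 predose and 2 h, and day 5 predose, 2 and 4 h. Reported as peak decrease on day 3 (or day 5) at 2 h ± SEM. n = 4 in screen, 4–8 per dose.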

[2] = system: Rattus norvegicus; assay: (§3) Oral hypotensive activity in spontaneously hypertensive rats by using tail-cuff method measured as change in systolic BP at the dose of 10 mg/kg po.; assay type: functional, Blood
Outline: (§4)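 SHR of the Okamoto-Aoki strain, dosed orally every day with compound suspended in distilled water with Tween 80. Systolic pressure was taken by tail-cuff plethysmography on day 1 (predose, 2 h), day 3 (predose, 2 h) and day 5 (predose, 2 and 4 h). Initial BP is the pretreatment systolic pressure, with 4–8 rats per dose in the dose-response screen.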

[3] = system: Rattus norvegicus; assay: (§5) Oral hypotensive activity in spontaneously hypertensive rats by using tail-cuff method measured as change in systolic BP at the dose of 5 mg/kg po.; assay type: functional, Blood; outline: as §2
[4] = system: Rattus norvegicus; assay: as §5; assay type: functional, Blood; remark: listed apart in the source
Outline: (§6)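 Okamoto-Aoki strain spontaneously hypertensive rats. Compounds were suspended in distilled water with Tween 80 and given orally every day at 50, 30, 10 or 3 mg/kg. Systolic BP was measured by tail-cuff plethysmography on day 1 (predose and 2 h), day 3 (predose and 2 h) and day 5 (predose, 2 and 4 h). The screen used 4 rats; dose-response used 4–8 rats per dose.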

[5] = system: Rattus norvegicus; assay: (§7) Oral hypotensive activity in spontaneously hypertensive rats by using tail-cuff method measured as change in systolic BP at the dose of 50 mg/kg po.; assay type: functional, Blood; outline: as §2
[6] = system: Rattus norvegicus; assay: as §1; assay type: functional, Blood; outline: as §4; remark: listed apart in the source
[7] = system: Rattus norvegicus; assay: as §3; assay type: functional, Blood; outline: as §2; remark: listed apart in the source
[8] = system: Rattus norvegicus; assay: as §7; assay type: functional, Blood; outline: as §6; remark: listed apart in the source
[9] = species on record: Rattus norvegicus; assay: Oral hypotensive activity in spontaneously hypertensive rats by using tail-cuff method measured as change in systolic BP; assay type: functional, Blood; outline: as §2
[10] = system: Canis familiaris; assay: effect of compound at a dose of 10 mg/kg iv, on standard cardiovascular in anesthetized normotensive dogs before administration of norepinephrine.; assay type: functional, Canis lupus familiaris, Heart
Outline: (§8)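 Bilateral vagotomy was performed. BP was recorded via a femoral artery, with iv dosing via a femoral vein; BP and heart rate were recorded continuously. Each iv challenge was given twice before test drug and once after. Challenge doses were epinephrine and norepinephrine 0.5–1.0 μg/kg, and isoproterenol and carbachol 0.25 μg/kg.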

[11] = system: Canis familiaris; assay: Mean arterial BP before administration at a dose of 10 mg/kg iv.; assay type: functional, Canis lupus familiaris
[12] = system: Canis familiaris; assay: effect of compound at a dose of 10 mg/kg iv, on standard cardiovascular in anesthetized normotensive dogs after administration of carbachol.; assay type: functional, Canis lupus familiaris, Heart; outline: as §8
[13] = system: Canis familiaris; assay: effect of compound at a dose of 10 mg/kg iv, on standard cardiovascular in anesthetized normotensive dogs before administration of tyramine.; assay type: functional, Canis lupus familiaris, Heart
[14] = system: Canis familiaris; assay: Hemodynamic effect in sinoaortic- deafferented hypertensive dog measured as heart rate after 5 min of 5 mg/kg dose; assay type: functional, Canis lupus familiaris
[15] = system: Canis familiaris; assay: effect of compound at a dose of 10 mg/kg iv, on standard cardiovascular in anesthetized normotensive dogs after administration of isoproterenol.; assay type: functional, Canis lupus familiaris, Heart; outline: as §8
[16] = system: Canis familiaris; assay: Hemodynamic effect in sinoaortic- deafferented hypertensive dog measured as mean arterial BP after 30 min of 5 mg/kg dose; assay type: functional, Canis lupus familiaris
[17] = system: Canis familiaris; assay: effect of compound at a dose of 10 mg/kg iv, on standard cardiovascular in anesthetized normotensive dogs before administration of epinephrine.; assay type: functional, Canis lupus familiaris, Heart; outline: as §8
[18] = system: Canis familiaris; assay: Hemodynamic effect in sinoaortic- deafferented hypertensive dog measured as heart rate after 30 min of 5 mg/kg dose; assay type: functional, Canis lupus familiaris
[19] = system: Canis familiaris; assay: Mean heart rate before administration at a dose of 10 mg/kg iv.; assay type: functional, Canis lupus familiaris
[20] = system: Canis familiaris; assay: effect of compound at a dose of 10 mg/kg iv, on standard cardiovascular in anesthetized normotensive dogs before administration of isoproterenol.; assay type: functional, Canis lupus familiaris, Heart; outline: as §8
[21] = system: Canis familiaris; assay: Hemodynamic effect in sinoaortic- deafferented hypertensive dog measured as cardiac output after 60 min of 10 mg/kg
[22] = system: Canis familiaris; assay: Mean arterial BP after administration at a dose of 10 mg/kg iv.; assay type: functional, Canis lupus familiaris
[23] = system: Canis familiaris; assay: Hemodynamic effect in sinoaortic- deafferented hypertensive dog measured as left ventricular pressure after 60 min of 10 mg/kg
[24] = system: Canis familiaris; assay: Hemodynamic effect in sinoaortic- deafferented hypertensive dog measured as heart rate after 0 min of 5 mg/kg dose; assay type: functional, Canis lupus familiaris
[25] = system: Canis familiaris; assay: effect of compound at a dose of 10 mg/kg iv, on standard cardiovascular in anesthetized normotensive dogs before administration of carbachol.; assay type: functional, Canis lupus familiaris, Heart; outline: as §8
[26] = system: Canis familiaris; assay: Mean heart rate after administration at a dose of 10 mg/kg iv.; assay type: functional, Canis lupus familiaris
[27] = system: Canis familiaris; assay: effect of compound at a dose of 10 mg/kg iv, on standard cardiovascular in anesthetized normotensive dogs after administration of norepinephrine.; assay type: functional, Canis lupus familiaris, Heart; outline: as §8
[28] = system: Canis familiaris; assay: Hemodynamic effect in sinoaortic- deafferented hypertensive dog measured as left ventricular pressure after 30 min of 10 mg/kg
[29] = system: Canis familiaris; assay: Hemodynamic effect in sinoaortic- deafferented hypertensive dog measured as left ventricular pressure after 0 min of 10 mg/kg
[30] = system: Canis familiaris; assay: Hemodynamic effect in sinoaortic- deafferented hypertensive dog measured as mean arterial BP after 5 min of 5 mg/kg dose; assay type: functional, Canis lupus familiaris
[31] = species on record: Rattus norvegicus; assay: hypotensive activity in renal hypertensive rats by using tail-cuff method measured as BP on day/h postdrug; assay type: functional, Blood
Outline: (§9)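 Renal hypertension (modified Grollman) was made in male Sprague-Dawley rats under pentobarbital sodium 50 mg/kg ip. The right kidney was removed, and silk sutures around both poles of the left kidney constricted the parenchyma. After 3 weeks of stabilization, rats with systolic BP >150 mmHg were used. Compounds were given orally. Systolic BP was measured by tail-cuff predose and at the stated day/h after dosing.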

[32] = system: Canis familiaris; assay: Hemodynamic effect in sinoaortic- deafferented hypertensive dog measured as cardiac output after 5 min of 10 mg/kg
[33] = system: Canis familiaris; assay: Hemodynamic effect in sinoaortic- deafferented hypertensive dog measured as mean arterial BP after 60 min of 5 mg/kg dose; assay type: functional, Canis lupus familiaris
[34] = system: Canis familiaris; assay: effect of compound at a dose of 10 mg/kg iv, on standard cardiovascular in anesthetized normotensive dogs after administration of epinephrine.; assay type: functional, Canis lupus familiaris, Heart; outline: as §8
[35] = system: Canis familiaris; assay: Hemodynamic effect in sinoaortic- deafferented hypertensive dog measured as left ventricular pressure after 5 min of 10 mg/kg
[36] = system: Canis familiaris; assay: Hemodynamic effect in sinoaortic- deafferented hypertensive dog measured as heart rate after 60 min of 5 mg/kg dose; assay type: functional, Canis lupus familiaris
[37] = system: Canis familiaris; assay: Hemodynamic effect in sinoaortic- deafferented hypertensive dog measured as cardiac output after 30 min of 10 mg/kg
[38] = species on record: Rattus norvegicus; assay: Oral hypotensive activity in spontaneously hypertensive rats by using tail-cuff method measured as the initial BP; assay type: functional, Blood; outline: as §6
[39] = system: Canis familiaris; assay: effect of compound at a dose of 10 mg/kg iv, on standard cardiovascular in anesthetized normotensive dogs after administration of tyramine.; assay type: functional, Canis lupus familiaris, Heart
[40] = species on record: Rattus norvegicus; assay: hypotensive activity in renal hypertensive rats by using tail-cuff method measured as initial BP; assay type: functional, Blood; outline: as §9
[41] = system: Canis familiaris; assay: Hemodynamic effect in sinoaortic- deafferented hypertensive dog measured as mean arterial BP after 0 min of 5 mg/kg dose; assay type: functional, Canis lupus familiaris
[42] = species on record: Rattus norvegicus; assay: Hypotensive activity in renal hypertensive rats by using tail-cuff method measured as change in BP on day/h postdrug; assay type: functional, Blood
Outline: (§10)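 Renal hypertension made in male Sprague-Dawley rats (Grollman modification). Under pentobarbital (50 mg/kg ip), the right kidney was removed and silk sutures tied around both poles of the left kidney to constrict it. After 3 weeks, rats with systolic BP >150 mmHg were used. Compound given po daily to 4 rats. Systolic BP by tail-cuff plethysmography at the listed day/hour after dosing.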

[43] = species on record: Rattus norvegicus; assay: Hypotensive activity in renal hypertensive rats by using tail-cuff method measured as BP on day/h postdrug; assay type: functional, Blood; outline: as §10
[44] = system: Canis familiaris; assay: Hemodynamic effect in sinoaortic- deafferented hypertensive dog measured as cardiac output after 0 min of 10 mg/kg
[45] = system: Rattus norvegicus; assay: Oral hypotensive activity in spontaneously hypertensive rats by using tail-cuff method measured as change in systolic BP at the dose of 30 mg/kg po.; assay type: functional, Blood; outline: as §6
[46] = system: Rattus norvegicus; assay: as §5; assay type: functional, Blood; outline: as §4; remark: listed apart in the source

c1ccc(CN2CCC3(C2)Oc2ccccc2C3n2cccc2)cc1 (stereo not drawn)
Delta blood pressure [1]: 18 mmHg | BP [2]: 171 mmHg | Delta blood pressure [3]: 27 mmHg | BP [4]: 198 mmHg | Delta blood pressure [5]: 42 mmHg | BP [6]: 185 mmHg | Delta blood pressure [7]: -10 mmHg | BP [8]: 211 mmHg

CN1CCC2(C1)Oc1ccccc1C2n1cccc1 (stereo in doubt; 10)
BP ([8]; 50 mg/kg): 197 mmHg | Delta blood pressure ([8]; 50 mg/kg): 38 mmHg

CCN1CCC2(CC1)Oc1ccccc1C2n1cccc1 (stereo not drawn)
Delta blood pressure [9]: 27 mmHg and 38 mmHg | BP [10]: 56.7 mmHg | BP [11]: 132.7 mmHg | BP [12]: -37 mmHg | BP [13]: 64.3 mmHg | Rate [14]: 134 beats min-1 | BP [15]: -39.3 mmHg | BP [16]: 98 mmHg | BP [17]: 44.8 mmHg | Rate [18]: 126 beats min-1 | Rate [19]: 167 beats min-1 | BP [20]: -34.3 mmHg | Cardiac output [21]: 1600 mL/min | BP [22]: 106.3 mmHg | dP/dt [23]: 25.6 1/Pmax | Rate [24]: 170 beats min-1 | BP [25]: -52 mmHg | Rate [26]: 126 beats min-1 | BP [27]: 66 mmHg | dP/dt [28]: 21.2 1/Pmax | dP/dt [29]: 27.2 1/Pmax | BP [30]: 121 mmHg | BP [31]: 131 mmHg and 113 mmHg and 116 mmHg and 129 mmHg | Cardiac output [32]: 1600 mL/min | BP [33]: 103 mmHg | BP [34]: 59.7 mmHg | dP/dt [35]: 20.3 1/Pmax | Rate [36]: 132 beats min-1 | Cardiac output [37]: 1530 mL/min | BP [38]: 180 mmHg and 214 mmHg | BP [39]: 84.3 mmHg | BP [40]: 162 mmHg | BP [41]: 165 mmHg | Delta blood pressure [42]: 31 mmHg and 52 mmHg and 49 mmHg and 46 mmHg and 33 mmHg | BP [43]: 110 mmHg | BP [8]: 187 mmHg | Delta blood pressure [8]: 71 mmHg | Cardiac output [44]: 2120 mL/min | BP [45]: 187 mmHg | Delta blood pressure [45]: 71 mmHg

c1ccc2c(c1)OC1(CCNC1)C2n1cccc1 (stereo not drawn)
Delta blood pressure [46]: 17 mmHg | BP [2]: 179 mmHg | Delta blood pressure [2]: 36 mmHg | BP [4]: 200 mmHg | BP [6]: 181 mmHg | Delta blood pressure [6]: 13 mmHg | BP [8]: 223 mmHg | Delta blood pressure [8]: 58 mmHg
